Laboratory results reported in PMC3895945 (Nuclear medicine and biology, 2013).

Columns and labels:
9L glioma cells = assay: In vitro uptake studies in 9L cells; type: cell-based; details: for uptake in 9L cells: result in words; for uptake relative to that of FET: 9L glioma cells, 5-120 min incubation at 37 °C
In short: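 9L gliosarcoma cells were grown in DMEM with 10 % FBS (37 °C, 5 % CO2) and plated at 2.0 × 10^5 cells/well 24 h ahead. Cells were washed with warm PBS containing Ca2+/Mg2+, then given radiolabeled test compound in PBS (~500,000 cpm/mL/well) at 37 °C for 5, 30, 60 or 120 min. They were washed with ice-cold PBS, lysed in 0.1N NaOH and gamma-counted. Uptake was normalised to protein (modified Lowry) as %uptake/100 μg protein, in triplicate.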

In vitro metabolism [1] = type: in vitro ADME, human
In short: (§1)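 Radiolabeled test compound (~3 MBq in 50 μL PBS) was added to 1.0 mL preheated blood or a PBS control at 37 °C. Rat blood was freshly drawn from anesthetized Fisher 344 rats into heparin (100 unit/mL); heparinized human blood had been stored at −70 °C. Aliquots taken at 5–120 min were deproteinized with 1 % picric acid and centrifuged. Supernatant was analysed by C-18 radio-HPLC. Percent intact compound versus time was fitted to first-order kinetics.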

9L tumors [2] = assay: In vivo biodistribution in Fisher rats with 9L glioma tumors; parameters: species or system Fischer 344 rats; details: for Tissue distribution Tumor: 9L tumor; for tumor uptake kinetics and retention: biodistribution 30 to 60 min, result in words; for Tumor/Blood / Tumor/Brain / Tumor/Muscle: ratio
[3] = In vivo metabolism studies of FET prodrugs in Fisher 344 rats; details: blood drawn 5 min after intravenous injection
In short: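 Fisher 344 rats received ~37 MBq radiolabeled test compound intravenously. Blood was drawn from the heart 5 min post-injection. 50 μL aliquots were deproteinized with 1 % picric acid and centrifuged at 12,000g. Supernatant was run on C-18 HPLC (CH3CN/0.1 % formic acid), and fractions were gamma-counted. Parent and radio-metabolites were identified by retention time.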

In vitro metabolism [4] = type: in vitro ADME, rat; details: Fisher 344, rat, fresh heparinized rat whole blood
In short: as §1

9L tumors [5] = assay: Dynamic small animal PET imaging in rats bearing 9L tumors; type: in vivo, Fisher rats; details: for maximum tumor-to-muscle ratio: PET region-of-interest analysis; for maximum tumor-to-muscle ratio / time to maximum tumor uptake: 9L tumors; for time to maximum tumor uptake / tumor uptake kinetics and retention: PET time-activity curves; for tumor uptake kinetics and retention: result in words
[6] = 30 min after intravenous injection
[7] = 60 min after intravenous injection
[8] = 30 min after intravenous injection, listed as FET-Ala([^18F]3)

## C[C@H](NC(=O)[C@@H](N)Cc1ccc(OCC[18F])cc1)C(=O)O [FET-Ala ([^18F]3), O-(2-[^18F]fluoroethyl)-L-tyrosyl-L-alanine]
9L glioma cells
  uptake in 9L cells: negligible uptake
  uptake relative to that of FET: less than 1%
In vitro metabolism [1]; human, heparinized human whole blood
  half-life: 0.8 min
9L tumors [2]; [6]
  Tissue distribution Tumor: 1.18 ± 0.10 % ID/g
  Tissue distribution Blood: 0.72 ± 0.03 % ID/g
  Tissue distribution Bone: 0.41 ± 0.03 % ID/g
  Tissue distribution Brain: 0.31 ± 0.01 % ID/g
  Tissue distribution Heart: 0.67 ± 0.03 % ID/g
  Tissue distribution Kidney: 0.58 ± 0.02 % ID/g
  Tissue distribution Liver: 0.66 ± 0.02 % ID/g
  Tissue distribution Lung: 0.62 ± 0.02 % ID/g
  Tissue distribution Muscle: 0.54 ± 0.01 % ID/g
  Tissue distribution Pancreas: 3.06 ± 0.38 % ID/g
  Tissue distribution Skin: 0.69 ± 0.20 % ID/g
  Tissue distribution Spleen: 0.74 ± 0.06 % ID/g
  Tumor/Blood: 1.6
  Tumor/Brain: 3.8
  Tumor/Muscle: 2.2
9L tumors [2]; [7]
  Tissue distribution Tumor: 1.10 ± 0.29 % ID/g
  Tissue distribution Blood: 0.72 ± 0.03 % ID/g
  Tissue distribution Bone: 0.46 ± 0.03 % ID/g
  Tissue distribution Brain: 0.38 ± 0.02 % ID/g
  Tissue distribution Heart: 0.66 ± 0.03 % ID/g
  Tissue distribution Kidney: 0.57 ± 0.02 % ID/g
  Tissue distribution Liver: 0.65 ± 0.02 % ID/g
  Tissue distribution Lung: 0.61 ± 0.03 % ID/g
  Tissue distribution Muscle: 0.60 ± 0.03 % ID/g
  Tissue distribution Pancreas: 3.52 ± 0.26 % ID/g
  Tissue distribution Skin: 0.73 ± 0.16 % ID/g
  Tissue distribution Spleen: 0.71 ± 0.03 % ID/g
  Tumor/Blood: 1.53 ± 0.41
  Tumor/Brain: 2.89 ± 0.78
  Tumor/Muscle: 1.83 ± 0.49
9L tumors [2]
  tumor uptake kinetics and retention: long retention
9L tumors [2]; biodistribution, 9L tumors
  time to maximum uptake in the tumors: ≤ 30 min
9L tumors [2]; [8]
  Tumor/Blood: 1.64 ± 0.15
  Tumor/Brain: 3.81 ± 0.35
  Tumor/Muscle: 2.18 ± 0.19
[3]
  metabolized to FET: 79%
In vitro metabolism [4]
  half-life: 5.8 min
9L tumors [5]
  maximum tumor-to-muscle ratio: 5
  time to maximum tumor uptake: ≤ 20 min
  tumor uptake kinetics and retention: long retention

## CC(=O)N[C@@H](Cc1ccc(OCC[18F])cc1)C(=O)O [AcFET ([^18F]4), N-acetyl O-(2-[^18F]fluoroethyl)-L-tyrosine]
9L glioma cells
  uptake in 9L cells: negligible uptake
  uptake relative to that of FET: less than 1%
In vitro metabolism [1]; human blood, 37 °C
  stability in human blood: completely stable
9L tumors [2]; [6]
  Tissue distribution Tumor: 0.61 ± 0.13 % ID/g
  Tissue distribution Blood: 0.69 ± 0.03 % ID/g
  Tissue distribution Bone: 0.32 ± 0.01 % ID/g
  Tissue distribution Brain: 0.26 ± 0.01 % ID/g
  Tissue distribution Heart: 0.60 ± 0.03 % ID/g
  Tissue distribution Kidney: 0.70 ± 0.07 % ID/g
  Tissue distribution Liver: 0.64 ± 0.01 % ID/g
  Tissue distribution Lung: 0.55 ± 0.04 % ID/g
  Tissue distribution Muscle: 0.45 ± 0.02 % ID/g
  Tissue distribution Pancreas: 2.54 ± 0.11 % ID/g
  Tissue distribution Skin: 0.48 ± 0.01 % ID/g
  Tissue distribution Spleen: 0.66 ± 0.02 % ID/g
  Tumor/Blood: 0.88 ± 0.19
  Tumor/Brain: 2.35 ± 0.51
  Tumor/Muscle: 1.36 ± 0.30
9L tumors [2]; [7]
  Tissue distribution Tumor: 0.85 ± 0.09 % ID/g
  Tissue distribution Blood: 0.62 ± 0.01 % ID/g
  Tissue distribution Bone: 0.33 ± 0.01 % ID/g
  Tissue distribution Brain: 0.36 ± 0.03 % ID/g
  Tissue distribution Heart: 0.56 ± 0.02 % ID/g
  Tissue distribution Kidney: 0.57 ± 0.05 % ID/g
  Tissue distribution Liver: 0.56 ± 0.01 % ID/g
  Tissue distribution Lung: 0.51 ± 0.01 % ID/g
  Tissue distribution Muscle: 0.49 ± 0.01 % ID/g
  Tissue distribution Pancreas: 2.23 ± 0.51 % ID/g
  Tissue distribution Skin: 0.44 ± 0.01 % ID/g
  Tissue distribution Spleen: 0.65 ± 0.06 % ID/g
  Tumor/Blood: 1.37 ± 0.15
  Tumor/Brain: 2.36 ± 0.32
  Tumor/Muscle: 1.73 ± 0.19
9L tumors [2]
  tumor uptake kinetics and retention: slower uptake kinetics
[3]
  metabolized to FET: 66%
In vitro metabolism [4]
  half-life: 77.5 min
9L tumors [5]
  maximum tumor-to-muscle ratio: < 5
  time to maximum tumor uptake: 60 min
  tumor uptake kinetics and retention: slower kinetics
